Activity calls are given as the source filed them. The rule behind the calls is not given here.
Assays:
[1] = Chromatographic hydrophobicity index in methanol solution under isocratic conditions at pH 6.8; assay type: physicochemical
Summary of the method: (§1)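 RP-HPLC on a C18 column at 35 °C, 0.7 mL/min. Mobile phase was CH3CN or CH3OH with 50 mM aq ammonium formate (pH 6.8). […], with t0 from uracil and tR measured in duplicate. Six isocratic compositions were chosen so that −1.5 < log k < 0.6, and the index was derived from the linear log k versus organic-fraction relation.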

[2] = Chromatographic hydrophobicity index in acetonitrile solution under isocratic conditions at pH 6.8; assay type: physicochemical; summary of the method: as §1
PAM212 [3] = test: Drug uptake in mouse PAM212 cells assessed as enhanced PpIX fluorescence at 0.01 mM after 4 hrs; assay type: ADME, cell-based; conditions: pam212, 4 h, 10 µM
Summary of the method: (§2)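 PAM212 cells were seeded 5 × 10^4/well, grown 48 h, PBS-washed and incubated with drug at 0.01 or 0.1 mM in serum-free medium for 4 or 6 h. Untreated wells gave background and ALA wells served as reference. Well fluorescence: excitation 410 nm, emission 635 nm, scans 600–750 nm. Mean intensity (arbitrary units) after control subtraction, calibrated against rhodamine B.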

PAM212 [4] = test: Drug uptake in mouse PAM212 cells assessed as enhanced PpIX fluorescence at 0.1 mM after 4 hrs; assay type: ADME, cell-based; conditions: pam212, 4 h, 100 µM; summary of the method: as §2
PAM212 [5] = test: Drug uptake in mouse PAM212 cells assessed as PpIX production per mg of protein at 1 mM after 4 hrs; assay type: ADME, cell-based; conditions: pam212, 4 h, 1000 µM
Summary of the method: (§3)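 Cells (PAM212; A549 in F12K; Caco-2 in EMEM, 37 °C, 5% CO2) were seeded in 100 mm dishes and grown 48 h at 37 °C. After PBS washing they were incubated 4 h at 37 °C with 0.1 or 1 mM drug, washed, lysed 15 min and scraped, then centrifuged at 1800 g for 10 min. Supernatant PpIX was read by fluorescence (410/635 nm) against a PpIX standard curve and normalized to protein by BCA.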

PAM212 [6] = test: Drug uptake in mouse PAM212 cells assessed as PpIX production per mg of protein at 0.1 mM after 4 hrs; assay type: ADME, cell-based; conditions: pam212, 4 h, 100 µM; summary of the method: as §3
PAM212 [7] = test: Drug uptake in mouse PAM212 cells assessed as intracellular 5-aminolaevulinic acid level per mg of protein at 1 mM after 4 hrs; assay type: ADME, cell-based; conditions: pam212, 4 h, 1000 µM
PAM212 [8] = test: Drug uptake in mouse PAM212 cells assessed as intracellular 5-aminolaevulinic acid level per mg of protein at 0.1 mM after 4 hrs; assay type: ADME, cell-based; conditions: pam212, 4 h, 100 µM
PAM212 [9] = test: Cytotoxicity against mouse PAM212 cells after 24 hrs in absence of 2.5 J/cm2 blue light by MTT assay; assay type: functional, cell-based
Summary of the method: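 Dark toxicity. PAM212 keratinocytes (RPMI-1640, 10% FCS) were seeded about 5 × 10^4 cells/well and grown 48 h, PBS-washed, then given drug for 4 h without irradiation. Medium was replaced and cells were kept a further 24 h. MTT 1 mg/mL for 3 h, formazan dissolved in DMSO, absorbance at 570 nm.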

PAM212 [10] = test: Drug uptake in mouse PAM212 cells assessed as enhanced PpIX fluorescence at 0.01 mM after 6 hrs; assay type: ADME, cell-based; conditions: pam212, 6 h, 10 µM; summary of the method: as §2
PAM212 [11] = test: Phototoxicity against mouse PAM212 cells assessed as cell viability at 0.1 mM after 4 hrs irradiated with 2.5 J/cm2 blue light by MTT assay relative to control; assay type: functional; conditions: PAM212, light or radiation study, read-out: Activity
Summary of the method: (§4)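 PAM212 cells were seeded about 5 × 10^4/well, grown 48 h, PBS-washed and incubated 4 h with drug at 0.01, 0.1 or 1 mM. Blue light (peak 420 nm) was delivered at 2.5 J/cm², although the methods section states 1.25 J/cm². Medium was then replaced and cells kept 24 h. MTT 1 mg/mL for 3 h, DMSO, A570; survival as % of non-irradiated drug-treated controls.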

PAM212 [12] = test: Drug uptake in mouse PAM212 cells assessed as enhanced PpIX fluorescence at 0.1 mM after 6 hrs; assay type: ADME, cell-based; conditions: pam212, 6 h, 100 µM; summary of the method: as §2
PAM212 [13] = test: Phototoxicity against mouse PAM212 cells assessed as cell viability at 0.01 mM after 4 hrs irradiated with 2.5 J/cm2 blue light by MTT assay relative to control; assay type: functional, cell-based; summary of the method: as §4
Caco-2 [14] = test: Drug uptake in human Caco-2 cells assessed as PpIX production per mg of protein at 1 mM after 4 hrs; assay type: ADME, cell-based; conditions: caco-2, 4 h, 1000 µM; summary of the method: as §3
Caco-2 [15] = test: Drug uptake in human Caco-2 cells assessed as intracellular 5-aminolaevulinic acid level per mg of protein at 1 mM after 4 hrs; assay type: ADME, cell-based; conditions: caco-2, 4 h, 1000 µM
A549 [16] = test: Drug uptake in human A549 cells assessed as PpIX production per mg of protein at 0.1 mM after 4 hrs; assay type: ADME, cell-based; conditions: a549, 4 h, 100 µM; summary of the method: as §3
A549 [17] = test: Drug uptake in human A549 cells assessed as intracellular 5-aminolaevulinic acid level per mg of protein at 0.1 mM after 4 hrs; assay type: ADME, cell-based; conditions: a549, 4 h, 100 µM

| CHI [1] | CHI [2] | Drug uptake (PAM212 [3]) | Drug uptake (PAM212 [4]) | Drug uptake (PAM212 [5]) [ng/mg] | Drug uptake (PAM212 [6]) [ng/mg] | Drug uptake (PAM212 [7]) [µg/mg] | Drug uptake (PAM212 [8]) [µg/mg] | Drug uptake (PAM212 [10]) | Drug uptake (PAM212 [12]) | Drug uptake (Caco-2 [14]) [ng/mg] | Drug uptake (Caco-2 [15]) [µg/mg] | Drug uptake (A549 [16]) [ng/mg] | Drug uptake (A549 [17]) [µg/mg] | SMILES | Activity (PAM212 [9]) | viability at 100 µM (PAM212 [11]) [%] | Activity (PAM212 [13]) |
| --- | --- | --- | --- | --- | --- | --- | --- | --- | --- | --- | --- | --- | --- | --- | --- | --- | --- |
| 58.35 | 38.88 | Active | Active | – | – | – | – | – | – | – | – | – | – | COCCOCCOC(=O)CCC(=O)CNC(=O)[C@H](Cc1ccccc1)NC(C)=O | – | – | – |
| 22.08 | 37.32 | – | – | – | – | – | – | – | – | – | – | – | – | COC(=O)CCC(=O)CNC(=O)[C@@H](Cc1c[nH]c2ccccc12)NC(C)=O | – | – | – |
| 36.43 | 14.61 | – | – | 222 | 33.9 | 2.17 | 0.5 | – | – | – | – | – | – | COC(=O)CCC(=O)CNC(=O)[C@H](CO)NC(C)=O | – | – | – |
| 50.92 | 36.67 | Active | Active | 290 | 276 | 12.2 | 2.8 | Active | Active | 612 | 6.54 | 5.91 | 0.2 | COC(=O)CCC(=O)CNC(=O)[C@H](CC(C)C)NC(C)=O | inactive | 3 | – |
| 52.96 | 34.71 | Active | Active | 295 | 313 | 13.7 | 2.9 | Active | Active | 594 | 11.9 | 4.42 | 0.38 | COC(=O)CCC(=O)CNC(=O)[C@H](Cc1ccccc1)NC(C)=O | inactive | 3 | Active |
| 52.62 | 37.71 | – | – | -2.99 | 4.57 | 4.35 | 1.07 | – | – | – | – | – | – | COC(=O)CCC(=O)CNC(=O)[C@@H](Cc1ccccc1)NC(C)=O | – | – | – |
| 57.58 | 44.01 | Active | Active | – | – | – | – | – | – | – | – | – | – | CCOC(=O)CCC(=O)CNC(=O)[C@H](Cc1ccccc1)NC(C)=O | – | – | – |
| 110.53 | 53.22 | Active | Active | – | – | – | – | – | – | – | – | – | – | CC(=O)N[C@@H](Cc1ccccc1)C(=O)NCC(=O)CCC(=O)O[C@@H]1C[C@H](C)CCC1C(C)C (some centres not stated) | – | – | – |

Continued, compound first:

| SMILES | CHI [1] | CHI [2] | Drug uptake (PAM212 [3]) | Drug uptake (PAM212 [4]) | Drug uptake (PAM212 [5]) [ng/mg] | Drug uptake (PAM212 [6]) [ng/mg] | Drug uptake (PAM212 [7]) [µg/mg] | Drug uptake (PAM212 [8]) [µg/mg] | Drug uptake (PAM212 [10]) | Drug uptake (PAM212 [12]) | Drug uptake (Caco-2 [14]) [ng/mg] | Drug uptake (Caco-2 [15]) [µg/mg] | Drug uptake (A549 [16]) [ng/mg] | Drug uptake (A549 [17]) [µg/mg] | Activity (PAM212 [9]) | viability at 100 µM (PAM212 [11]) [%] | Activity (PAM212 [13]) |
| --- | --- | --- | --- | --- | --- | --- | --- | --- | --- | --- | --- | --- | --- | --- | --- | --- | --- |
| COC(=O)CCC(=O)CNC(=O)[C@@H](CC(C)C)NC(C)=O | 50.76 | 33.89 | – | – | – | – | – | – | – | – | – | – | – | – | – | – | – |
| COC(=O)CCC(=O)CNC(=O)CNC(C)=O | 18.77 | 10.31 | – | – | – | – | – | – | – | – | – | – | – | – | – | – | – |
| COC(=O)CCC(=O)CNC(=O)[C@H](CCSC)NC(C)=O | 41.4 | 28.89 | Active | Active | 295 | 315 | 13.2 | 3.28 | Active | Active | – | – | – | – | inactive | 3 | Active |
| NCC(=O)CCC(=O)O [AMINOLEVULINIC ACID] | – | – | – | – | 310 | 108 | 3.41 | 0.81 | – | – | 603 | 2.66 | 39.9 | 0.08 | – | 11 | inactive |
| COC(=O)CCC(=O)CNC(=O)[C@H](CCCCN)NC(C)=O | 13.61 | 8.48 | – | – | 20.2 | 13.2 | 3.06 | 0.68 | – | – | – | – | – | – | – | – | – |

— ChEMBL document CHEMBL1137010, “Improved peptide prodrugs of 5-ALA for PDT: rationalization of cellular accumulation and protoporphyrin IX production by direct determination of cellular prodrug uptake and prodrug metabolization” (J Med Chem, 2009)
